In ChEMBL document CHEMBL1134139, “Synthesis and biological activity of novel macrocyclic antifungals. modification of the tyrosine moiety of the lipopeptidolactone FR901469” (2001):
Converted amounts (≈) assume the structure as drawn. Numbered stars: 1 amine (or outer) side, 2 acyl side, 3 side chain; on linkers, the order of the positions; unused ones are H or OH. Bridge positions count the residues as written; N and C are the ends. Square brackets hold non-standard residues; d marks the D form. Peptide text beside a SMILES is read from it. ξ: configuration not given here. X2 = O=C(CCC(=O)N1CCNCC1)Nc1cc(C[C@H](N[*:1])C(=O)[*:2])ccc1O; X3 = O=C(O)CCC(=O)Nc1cc(C[C@H](N[*:1])C(=O)[*:2])ccc1O; Gln(3R-OH) = NC(=O)C[C@@H](O)[C@H](N)C(=O)O; X1 = CCCCCCCCCCCCC[C@H](CC(=O)[*:1])O[*:2]; Pro(3S-OH) = O=C(O)[C@H]1NCC[C@@H]1O; Hyp = O=C(O)[C@@H]1C[C@@H](O)CN1; Orn = NCCC[C@H](N)C(=O)O; ξA = CC(N)C(=O)O

Columns and labels:
Aspergillus fumigatus [1] = test: In vitro antifungal activity against Aspergillus fumigatus 8004 by broth microdilution method; format: functional
Outline: (§1)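 Broth microdilution run to NCCLS M27-A guidelines. MIC read per that standard.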

Aspergillus fumigatus [2] = test: In vitro antifungal activity against Aspergillus fumigatus FP1305 by broth microdilution method; format: functional; outline: as §1
Candida albicans [3] = test: In vitro antifungal activity against Candida albicans 13004 by broth microdilution method; format: functional; outline: as §1
Mus musculus [4] = species on record: Mus musculus; test: Ability to hemolyze ICR mouse RBCs at 1 mg/mL using microtiter red blood cell hemolysis assay.
Candida albicans [5] = test: In vitro antifungal activity against Candida albicans FP633 by broth microdilution method; format: functional; outline: as §1
Mus musculus [6] = test: Compound was evaluated in vivo for antifungal activity and efficacy in disseminated murine candidiasis was determined; format: functional

Compound | MIC (Aspergillus fumigatus [1]) [µg/mL] | MIC (Aspergillus fumigatus [2]) [µg/mL] | MIC (Candida albicans [3]) [µg/mL] | Hemolytic activity (Mus musculus [4]) [%] | MIC (Candida albicans [5]) [µg/mL] | ED50 (Mus musculus [6]) [mg/kg]
CCCCCCCCCCCCC[C@H](CC(=O)N[C@H](C(=O)N[C@H](C)C(=O)N[C@@H](Cc1ccc(OCC(=O)NCCN)cc1)C(=O)N[C@H](C(=O)N1C[C@H](O)C[C@H]1C(=O)N[C@H](C(=O)N[C@H](C(=O)N1CC[C@H](O)[C@H]1C(=O)N[C@H](C(=O)NCC(=O)N[C@H](C(N)=O)[C@@H](C)O)[C@H](O)CC(N)=O)[C@@H](C)O)[C@@H](C)O)C(C)C)[C@@H](C)O)OC(=O)[C@@H](C)CCCN.Cl | 1 | 0.5 | 1 | 45 | 1 | 
CCCCCCCCCCCCC[C@H](CC(=O)N[C@H](C(=O)N[C@@H](C)C(=O)N[C@@H](Cc1ccc(OCC(=O)O)c(NC(=O)CCN)c1)C(=O)N[C@H](C(=O)N1C[C@H](O)C[C@H]1C(=O)N[C@@H](C(=O)N[C@H](C(=O)N1CC[C@H](O)[C@H]1C(=O)N[C@H](C(=O)NCC(=O)N[C@H](C(N)=O)[C@@H](C)O)[C@H](O)CC(N)=O)[C@@H](C)O)[C@@H](C)O)C(C)C)[C@@H](C)O)OC(=O)[C@@H](C)CCCN.Cl | 0.5 | 0.125 | 0.5 | 23 | 0.5 | 0.72
CCCCCCCCCCCCC[C@H](CC(=O)N[C@@H](C(=O)N[C@H](C)C(=O)N[C@@H](Cc1ccc(O)c(NC(=O)C[C@H](N)C(=O)O)c1)C(=O)N[C@H](C(=O)N1C[C@H](O)C[C@H]1C(=O)N[C@@H](C(=O)N[C@H](C(=O)N1CC[C@H](O)[C@H]1C(=O)N[C@H](C(=O)NCC(=O)N[C@@H](C(N)=O)[C@@H](C)O)[C@H](O)CC(N)=O)[C@@H](C)O)[C@@H](C)O)C(C)C)[C@@H](C)O)OC(=O)[C@@H](C)CCCN | 0.5 (≈ 0.298 µM) | 0.25 (≈ 0.149 µM) | 1 (≈ 0.595 µM) | 75 | 0.5 (≈ 0.298 µM) | 0.8
CCCCCCCCCCCCC[C@H](CC(=O)N[C@@H](C(=O)N[C@H](C)C(=O)N[C@@H](Cc1ccc(O)c(NC(=O)CC[C@H](N)C(=O)O)c1)C(=O)N[C@H](C(=O)N1C[C@H](O)C[C@H]1C(=O)N[C@@H](C(=O)N[C@H](C(=O)N1CC[C@H](O)[C@H]1C(=O)N[C@H](C(=O)NCC(=O)N[C@@H](C(N)=O)[C@@H](C)O)[C@H](O)CC(N)=O)[C@@H](C)O)[C@@H](C)O)C(C)C)[C@@H](C)O)OC(=O)[C@@H](C)CCCN | 1 (≈ 0.59 µM) | 0.5 (≈ 0.295 µM) | 0.5 (≈ 0.295 µM) | 60 | 0.5 (≈ 0.295 µM) | 1.02
CCCCCCCCCCCCC[C@H](CC(=O)N[C@@H](C(=O)N[C@H](C)C(=O)N[C@@H](Cc1ccc(OCC(=O)N(C)C)cc1)C(=O)N[C@H](C(=O)N1C[C@H](O)C[C@H]1C(=O)N[C@@H](C(=O)N[C@H](C(=O)N1CC[C@H](O)[C@H]1C(=O)N[C@H](C(=O)NCC(=O)N[C@@H](C(N)=O)[C@@H](C)O)[C@H](O)CC(N)=O)[C@@H](C)O)[C@@H](C)O)C(C)C)[C@@H](C)O)OC(=O)[C@@H](C)CCCN | 1 (≈ 0.612 µM) | 0.25 (≈ 0.153 µM) | 1 (≈ 0.612 µM) | 85 | 0.5 (≈ 0.306 µM) | 
CCCCCCCCCCCCC[C@H](CC(=O)N[C@@H](C(=O)N[C@H](C)C(=O)N[C@@H](Cc1ccc(OCC(=O)O)cc1)C(=O)N[C@H](C(=O)N1C[C@H](O)C[C@H]1C(=O)N[C@@H](C(=O)N[C@H](C(=O)N1CC[C@H](O)[C@H]1C(=O)N[C@H](C(=O)NCC(=O)N[C@@H](C(N)=O)[C@@H](C)O)[C@H](O)CC(N)=O)[C@@H](C)O)[C@@H](C)O)C(C)C)[C@@H](C)O)OC(=O)[C@@H](C)CCCN | 1 (≈ 0.622 µM) | 0.125 (≈ 0.0777 µM) | 0.5 (≈ 0.311 µM) | 76 | 0.5 (≈ 0.311 µM) | 
CCCCCCCCCCCCC[C@H](CC(=O)N[C@@H](C(=O)N[C@H](C)C(=O)N[C@@H](Cc1ccc(O)c(NC(=O)[C@H](N)CO)c1)C(=O)N[C@H](C(=O)N1C[C@H](O)C[C@H]1C(=O)N[C@@H](C(=O)N[C@H](C(=O)N1CC[C@H](O)[C@H]1C(=O)N[C@H](C(=O)NCC(=O)N[C@@H](C(N)=O)[C@@H](C)O)[C@H](O)CC(N)=O)[C@@H](C)O)[C@@H](C)O)C(C)C)[C@@H](C)O)OC(=O)[C@@H](C)CCCN | 2 (≈ 1.21 µM) | 0.5 (≈ 0.303 µM) | 2 (≈ 1.21 µM) | 84 | 1 (≈ 0.605 µM) | 
CCCCCCCCCCCCC[C@H](CC(=O)N[C@@H](C(=O)N[C@H](C)C(=O)N[C@@H](Cc1ccc(O)c(NC(=O)[C@H](N)Cc2c[nH]cn2)c1)C(=O)N[C@H](C(=O)N1C[C@H](O)C[C@H]1C(=O)N[C@@H](C(=O)N[C@H](C(=O)N1CC[C@H](O)[C@H]1C(=O)N[C@H](C(=O)NCC(=O)N[C@@H](C(N)=O)[C@@H](C)O)[C@H](O)CC(N)=O)[C@@H](C)O)[C@@H](C)O)C(C)C)[C@@H](C)O)OC(=O)[C@@H](C)CCCN | 2 (≈ 1.18 µM) | 2 (≈ 1.18 µM) | 2 (≈ 1.18 µM) | 65 | 2 (≈ 1.18 µM) | 
CCCCCCCCCCCCC[C@H](CC(=O)N[C@@H](C(=O)N[C@H](C)C(=O)N[C@@H](Cc1ccc(OCC(=O)NCCCn2ccnc2)cc1)C(=O)N[C@H](C(=O)N1C[C@H](O)C[C@H]1C(=O)N[C@@H](C(=O)N[C@H](C(=O)N1CC[C@H](O)[C@H]1C(=O)N[C@H](C(=O)NCC(=O)N[C@@H](C(N)=O)[C@@H](C)O)[C@H](O)CC(N)=O)[C@@H](C)O)[C@@H](C)O)C(C)C)[C@@H](C)O)OC(=O)[C@@H](C)CCCN.Cl | 2 | 1 | 2 | 53 | 1 | 
CCCCCCCCCCCCC[C@@H]1CC(=O)N[C@@H]([C@@H](C)O)C(=O)N[C@@H](C)C(=O)N[C@@H](Cc2ccc(O)c(NC(=O)CCC(=O)O)c2)C(=O)N[C@@H](C(C)C)C(=O)N2C[C@H](O)C[C@H]2C(=O)N[C@@H]([C@@H](C)O)C(=O)N[C@@H]([C@@H](C)O)C(=O)N2CC[C@H](O)[C@H]2C(=O)N[C@@H]([C@H](O)CC(N)=O)C(=O)NCC(=O)N[C@@H]([C@@H](C)O)C(=O)N[C@@H](CCCN)C(=O)O1 (TA[X3]V[Hyp]TT[Pro(3S-OH)][Gln(3R-OH)]GT[Orn]; linker N-C via X1) | 0.5 (≈ 0.303 µM) | 0.25 (≈ 0.152 µM) | 1 (≈ 0.606 µM) | 79 | 0.5 (≈ 0.303 µM) | 
CCCCCCCCCCCCC[C@@H]1CC(=O)N[C@@H]([C@@H](C)O)C(=O)NC(C)C(=O)N[C@@H](Cc2ccc(O)c(NC(=O)CCC(=O)N3CCNCC3)c2)C(=O)N[C@@H](C(C)C)C(=O)N2C[C@H](O)C[C@H]2C(=O)N[C@@H]([C@@H](C)O)C(=O)N[C@@H]([C@@H](C)O)C(=O)N2CC[C@H](O)[C@H]2C(=O)N[C@@H]([C@H](O)CC(N)=O)C(=O)NCC(=O)N[C@@H]([C@@H](C)O)C(=O)N[C@@H](CCCN)C(=O)O1 (stereo partly drawn) (T[ξA][X2]V[Hyp]TT[Pro(3S-OH)][Gln(3R-OH)]GT[Orn]; linker N-C via X1) | 1 (≈ 0.582 µM) | 0.5 (≈ 0.291 µM) | 1 (≈ 0.582 µM) | 46 | 1 (≈ 0.582 µM) | 0.97
C[C@@H]1[C@H](O)[C@@H](C)/C=C/C=C/C=C/C=C/C=C/C=C/C=C/[C@H](O[C@@H]2O[C@H](C)[C@@H](O)[C@H](N)[C@@H]2O)C[C@@H]2O[C@](O)(C[C@@H](O)C[C@@H](O)[C@H](O)CC[C@@H](O)C[C@@H](O)CC(=O)O[C@H]1C)C[C@H](O)[C@H]2C(=O)O [AMPHOTERICIN B] |  |  |  |  |  | 0.132
OC(Cn1cncn1)(Cn1cncn1)c1ccc(F)cc1F [FLUCONAZOLE] |  |  |  |  |  | > 20
